Measured values taken from ChEMBL document CHEMBL2203206, “Hesperetin: an inhibitor of the transforming growth factor-β (TGF-β) signaling pathway” (Eur J Med Chem, 2012).
The source made the active and inactive calls. No cut-off for these calls is given here.

Experiments:
[1] = biological target: TGF-beta receptor type-2 (Homo sapiens) (UniProt P37173); assay: Displacement of biotinylated TGF-beta1 from human TGF-beta type 2 receptor at 100 uM after 1 hr by avidin-FITC-based flow cytometry
Procedure, shortened: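 HeLa cells were incubated 1 h with 0.1% DMSO or 100 μM compound in the presence of biotinylated TGF-β1. Bound ligand was detected with avidin-FITC and fluorescence intensity read by flow cytometry.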

[2] = biological target: TGF-beta receptor type-2 (Homo sapiens) (UniProt P37173); assay: Inhibition of TGF-beta1 induced TGF-beta type 2 receptor dimerization in human HeLa cells at 100 uM after 1 hr by single-molecule fluorescence microscopy; assay type: cell-based
Procedure, shortened: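 HeLa cells were transfected for 4 h with TβRII-GFP plasmid (0.2 μg/mL) to give low expression. They were given 0.1% DMSO or 100 μM compound for 1 h, then 15 min with 10 ng/mL TGF-β1 where stimulated. Live-cell TIRF imaging used 488-nm excitation at 10 Hz for 200 frames. Spot intensities were fitted with Gaussians to give monomer/dimer fractions; purified GFP served as monomer reference.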

HeLa [3] = assay: Antagonist activity at human TGF-beta receptor in HeLa cells assessed as reduction in TGF-beta1-induced Smad3 phosphorylation at 100 uM after 1 hr by Western blot analysis; assay type: functional, cell-based
Procedure, shortened: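 Starved HeLa cells given 0.1% DMSO vehicle or 100 μM compound for 1 h, with or without TGF-β1. Lysates in Laemmli buffer were denatured 10 min at 95°C and run on 7.5% SDS gels, then transferred to PVDF. Blots were probed with p-Smad3 and Smad3 antibodies (1:1000) and detected by ECL.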

HeLa [4] = assay: Antagonist activity at human TGF-beta receptor in HeLa cells assessed as suppression of nuclear translocation of Smad3 at 100 uM after 1 hr by immunofluorescence imaging; assay type: functional, cell-based
Procedure, shortened: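 HeLa cells were grown 24 h, then serum-starved 24 h and treated 1 h with 0.1% DMSO or 100 μM compound, ± TGF-β1. Cells were fixed in 4% paraformaldehyde, permeabilized with 0.1% Triton X-100 and blocked with 1% BSA/PBST. Staining used anti-Smad3 (1:200, overnight) and Alexa 488 secondary (1:500), imaged by confocal microscopy.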

HeLa [5] = assay: Antagonist activity at human TGF-beta receptor in HeLa cells assessed as reduction in TGF-beta1-induced p21 expression at 100 uM after 24 hrs by Western blot analysis; assay type: functional, cell-based
Procedure, shortened: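 Starved HeLa cells exposed to vehicle (0.1% DMSO) or 100 μM compound for 24 h, with or without TGF-β1. Lysates were denatured at 95°C and separated on 7.5% SDS gels. PVDF blots were probed with anti-p21 (1:1000) and read by enhanced chemiluminescence.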

HeLa [6] = assay: Antimigratory activity against human HeLa cells assessed as inhibition of TGF-beta1-induced cell migration at 100 uM after 24 hrs by scratch motility assay; assay type: functional, cell-based
Procedure, shortened: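 Confluent HeLa monolayers (1 × 10^6 cells/well), starved 24 h, were scratched with a pipette tip and washed. They then received 0.1% DMSO or 100 μM compound ± TGF-β1 for 24 h. Cells in five random fields of the scratch were counted and averaged per field.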

HeLa [7] = assay: Cytotoxicity against human HeLa cells at 1 to 200 uM after 24 hrs by MTS proliferation assay; assay type: cell-based
Procedure, shortened: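 HeLa cells were seeded at 1 × 10^4 per well in complete medium for 24 h. They were then exposed to vehicle (0.1% DMSO) or 0–200 μM compound for 24 h. Proliferation was read with a CellTiter 96 Aqueous non-radioactive (MTS-type) assay.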

[8] = biological target: TGF-beta receptor type-2 (Homo sapiens) (UniProt P37173); assay: Inhibition of TGF-beta1 induced TGF-beta type 2 receptor dimerization in human HeLa cells assessed as receptor dimers by bleaching-step counting assay (reference value: 39.9 +/- 2.5%); assay type: cell-based; parameters: scale not given: the % may be the effect or the level left
HeLa [9] = assay: Antimigratory activity against human HeLa cells assessed as inhibition of TGF-beta1-induced cell invasion across collagen matrix at 100 uM after 24 hr by collagen-based cell Invasion assay

Sequence of TGF-beta receptor type-2 (Homo sapiens) (P37173 whole entry): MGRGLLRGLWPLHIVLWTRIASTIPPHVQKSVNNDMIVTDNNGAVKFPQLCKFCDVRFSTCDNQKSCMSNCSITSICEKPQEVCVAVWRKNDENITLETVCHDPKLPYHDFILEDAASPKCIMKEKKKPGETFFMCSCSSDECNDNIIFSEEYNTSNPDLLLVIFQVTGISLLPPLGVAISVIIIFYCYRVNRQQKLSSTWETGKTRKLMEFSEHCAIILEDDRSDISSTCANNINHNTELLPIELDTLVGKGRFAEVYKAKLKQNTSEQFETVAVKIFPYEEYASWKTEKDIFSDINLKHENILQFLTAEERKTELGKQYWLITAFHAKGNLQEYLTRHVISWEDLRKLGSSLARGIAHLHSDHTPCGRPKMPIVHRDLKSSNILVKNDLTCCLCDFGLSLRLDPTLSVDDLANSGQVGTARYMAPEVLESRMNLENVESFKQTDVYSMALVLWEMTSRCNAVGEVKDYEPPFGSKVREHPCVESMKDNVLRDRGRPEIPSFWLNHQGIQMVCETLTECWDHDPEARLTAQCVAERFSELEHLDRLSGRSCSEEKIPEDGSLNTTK

Activity [1]: Active
inhibition [2]: 19.9%
Activity [8]: 19.5%
Compound: COc1ccc([C@@H]2CC(=O)c3c(O)cc(O)cc3O2)cc1O [HESPERETIN]
inhibition (HeLa [3]): Active
inhibition (HeLa [4]): Active
inhibition (HeLa [5]): Active
inhibition (HeLa [6]): Active
Activity (HeLa [7]): Non-toxic
inhibition (HeLa [9]): Active
